In test [1] the test system is African green monkey. In words: Effect on African green monkey serum assessed as potassium concentration at 0.5 mg/kg, iv. The format is functional, Chlorocebus sabaeus. The method, boiled down:
(§1)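 Single iv dose given to ketamine-sedated African green monkeys, either 0.1 or 0.5 mg/kg as the line states. Three read-outs were recorded after dosing: change in serum free fatty acids (β3 lipolysis), change in serum K+ (a decrease is β2-mediated) and change in heart rate (β1/β2 tachycardia). Changes were tested for significance at P < 0.05.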

In test [2] the test system is African green monkey. In words: Effect on tachycardia in African green monkey assessed as change in heart rate at 0.5 mg/kg, iv. Type of test: functional, Chlorocebus sabaeus. The method, boiled down: as §1
Test [3] deals with T1, Beta-3 adrenergic receptor (Homo sapiens, UniProt P13945). Briefly: Intrinsic activity at human cloned adrenergic beta3 receptor expressed in CHO cells assessed as cAMP accumulation relative to isoproterenol. The format is functional, cell-based. (In general: cAMP levels reflect the balance of adenylyl cyclase and phosphodiesterase activity.)
Target sequence in this assay (P13945 whole entry, looked up): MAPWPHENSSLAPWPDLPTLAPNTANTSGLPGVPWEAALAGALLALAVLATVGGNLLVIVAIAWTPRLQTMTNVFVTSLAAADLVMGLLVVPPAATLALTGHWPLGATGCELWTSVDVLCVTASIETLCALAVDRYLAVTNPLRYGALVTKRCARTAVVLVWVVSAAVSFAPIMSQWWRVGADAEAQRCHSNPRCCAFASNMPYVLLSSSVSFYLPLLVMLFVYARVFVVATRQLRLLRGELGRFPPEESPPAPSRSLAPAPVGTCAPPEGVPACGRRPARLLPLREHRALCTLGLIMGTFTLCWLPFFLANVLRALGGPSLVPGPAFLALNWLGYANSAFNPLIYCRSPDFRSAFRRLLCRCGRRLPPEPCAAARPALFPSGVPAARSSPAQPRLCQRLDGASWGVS
Test [4] deals with T1, Beta-3 adrenergic receptor. Briefly: Displacement of [125I]iodocyanopindolol from cloned human adrenergic beta-3 receptor expressed in CHO cells. Type of test: cell-based.
Target sequence in this assay (P13945 whole entry): as the sequence (P13945 whole entry, looked up) above
Test [5] deals with African green monkey. In words: Effect on free fatty acid level in African green monkey serum at 0.5 mg/kg, iv. Type of test: functional, Chlorocebus sabaeus. Summed up:
as §1

Test [6] relates to African green monkey. In words: Effect on African green monkey assessed as change in free fatty acid level at 0.1 mg/kg, iv. The format is functional, Chlorocebus sabaeus. The method, boiled down:
as §1

For test [7], the species on record is Homo sapiens. In words: Selectivity ratio of Ki for adrenergic beta2 receptor Ki for adrenergic beta-3 receptor.
Test [8] relates to African green monkey. Briefly: Effect on tachycardia in African green monkey assessed as change in heart rate at 0.1 mg/kg, iv. Type of test: functional, Chlorocebus sabaeus. Summed up:
as §1

Test [9] deals with African green monkey. In words: Effect on potassium levels in African green monkey serum at 0.1 mg/kg, iv. Type of test: functional, Chlorocebus sabaeus. On the set-up: unit not given beside the values. Summed up: as §1
The target of test [10] is Beta-2 adrenergic receptor (Homo sapiens, UniProt P07550). In words: Displacement of [125I]iodocyanopindolol from human cloned adrenergic beta-2 receptor expressed in CHO cells. Type of test: cell-based.
Beta-2 adrenergic receptor, sequence (P07550 whole entry): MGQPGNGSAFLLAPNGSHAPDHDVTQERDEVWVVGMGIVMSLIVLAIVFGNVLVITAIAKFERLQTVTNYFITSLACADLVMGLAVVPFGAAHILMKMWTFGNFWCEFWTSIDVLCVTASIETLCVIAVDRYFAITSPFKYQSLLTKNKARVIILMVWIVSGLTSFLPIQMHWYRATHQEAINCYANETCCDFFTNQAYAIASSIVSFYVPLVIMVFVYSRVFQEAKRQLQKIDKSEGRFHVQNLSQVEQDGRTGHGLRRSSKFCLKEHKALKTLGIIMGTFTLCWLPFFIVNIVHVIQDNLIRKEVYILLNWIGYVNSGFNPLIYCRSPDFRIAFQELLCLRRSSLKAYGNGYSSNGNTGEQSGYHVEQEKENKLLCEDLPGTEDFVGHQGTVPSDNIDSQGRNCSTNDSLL
Test [11] has as its target Beta-1 adrenergic receptor (Homo sapiens, UniProt P08588). Briefly: Displacement of [125I]iodocyanopindolol from human cloned adrenergic beta-1 receptor expressed in CHO cells. The format is cell-based.
For test [12], the species on record is Homo sapiens. Briefly: Selectivity ratio of Ki for human adrenergic beta-1 receptor to Ki for human adrenergic beta-3 receptor.
Test [13] concerns African green monkey. Briefly: Ratio of effect on tachycardia to ED50 for lipolysis in African green monkey. The format is functional, Chlorocebus sabaeus. Summed up:
(§2)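 Compounds were given iv to ketamine-sedated African green monkeys across a range of doses. Lipolysis ED50 (mg/kg) came from the rise in serum free fatty acids. Onset doses were the lowest doses giving a statistically significant rise in heart rate (β1) or fall in serum K+ (β2). Each margin is the onset dose divided by the lipolysis ED50.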

Test [14] relates to African green monkey. Briefly: Ratio of serum potassium concentration to ED50 for lipolysis in African green monkey. The format is functional, Chlorocebus sabaeus. The method, boiled down:
as §2

Test [15] relates to African green monkey. In words: Effect on lipolysis in iv dosed African green monkey. Type of test: functional. The settings on record: Chlorocebus sabaeus. The method, boiled down: as §2
Test [16] has as its target Beta-1 adrenergic receptor (Cavia porcellus) (UniProt B0FL73). In words: Intrinsic activity at adrenergic beta-1 receptor in spontaneously beating guinea pig atria assessed as acceleration in contraction relative to isoproterenol.

Beta-1 adrenergic receptor, sequence (P08588 whole entry): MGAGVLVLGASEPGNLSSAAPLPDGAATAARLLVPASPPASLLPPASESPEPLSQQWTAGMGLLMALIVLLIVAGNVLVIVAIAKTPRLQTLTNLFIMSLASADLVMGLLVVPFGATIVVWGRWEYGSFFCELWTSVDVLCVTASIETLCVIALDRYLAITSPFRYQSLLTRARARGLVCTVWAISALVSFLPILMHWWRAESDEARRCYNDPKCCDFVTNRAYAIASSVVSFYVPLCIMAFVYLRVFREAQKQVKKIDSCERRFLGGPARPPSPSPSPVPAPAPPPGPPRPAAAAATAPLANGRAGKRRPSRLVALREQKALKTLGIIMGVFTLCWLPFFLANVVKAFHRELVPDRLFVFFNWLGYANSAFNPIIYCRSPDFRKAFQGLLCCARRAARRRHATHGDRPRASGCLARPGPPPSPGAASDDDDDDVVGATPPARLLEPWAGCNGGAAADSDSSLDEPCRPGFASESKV
Beta-1 adrenergic receptor (Cavia porcellus), sequence (B0FL73 1-467): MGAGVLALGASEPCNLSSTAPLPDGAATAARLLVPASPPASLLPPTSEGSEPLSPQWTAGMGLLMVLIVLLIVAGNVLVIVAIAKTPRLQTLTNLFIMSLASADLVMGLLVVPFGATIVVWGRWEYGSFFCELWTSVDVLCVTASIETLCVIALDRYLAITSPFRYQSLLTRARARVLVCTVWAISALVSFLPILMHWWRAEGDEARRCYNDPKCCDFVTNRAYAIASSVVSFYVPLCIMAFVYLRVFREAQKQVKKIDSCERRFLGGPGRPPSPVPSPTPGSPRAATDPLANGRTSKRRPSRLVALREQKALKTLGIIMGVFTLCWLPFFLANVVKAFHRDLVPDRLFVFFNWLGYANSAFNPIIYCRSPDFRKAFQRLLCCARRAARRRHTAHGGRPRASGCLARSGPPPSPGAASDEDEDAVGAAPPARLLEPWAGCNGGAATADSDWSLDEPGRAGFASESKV

Consider `COc1ccc(C(NC[C@H](O)c2ccc(O)c(NS(C)(=O)=O)c2F)c2ccc(OC)cc2)cc1`, for which the Activity is reported as -0.49 with African green monkey [1], 4 with African green monkey [2] and 0.39 in the test with African green monkey [5]. For the same compound, in test [3], the Intrinsic activity is 24%. For the same compound, the Ki (commonly a dissociation constant, usually derived from enzyme kinetics or from competition with a known ligand) in test [4] is 1700 nM.
Turning to `COc1ccc([C@H](CCc2ccc(Cl)cc2)NC[C@H](O)Cc2ccc(O)c(NS(C)(=O)=O)c2)cc1OC`, the Activity was 0.87 in the test on African green monkey [6], 32 in the test with African green monkey [8] and -0.32 in the test with African green monkey [9]. Also, the Ratio Ki in the test listed under Homo sapiens [7] came to 10; in the test listed under Homo sapiens [12], 88. The Intrinsic activity in test [3] is 89%. The values for the Ki in test [4], in [10] and in [11] were 12 nM, 120 nM and 1050 nM, respectively.
`CS(=O)(=O)Nc1cc([C@@H](O)CN[C@H](Cc2ccccc2)c2ccc(OC(F)F)cc2)ccc1O`: the values for the Ratio in the test with African green monkey [13] and in the test with African green monkey [14] were 3 and over 25, respectively. For the same compound, the Activity with African green monkey [6] turned out to be 1.05; with African green monkey [8], 26; in the test on African green monkey [9] it was 0.08. The ED50 – broadly, the dose that gives a 50% effect, or the effect in half of the subjects – with African green monkey [15] was determined as 0.03 mg/kg. For the same compound, the Intrinsic activity in [3] came out at 107%.
Consider `COc1ccc([C@@H](Cc2ccccc2)NC[C@@H](O)Cc2ccc(O)c(NS(C)(=O)=O)c2)cc1OC`, for which the values for the Ratio in the test with African green monkey [13] and in the test on African green monkey [14] were 3 and over 55, respectively. Besides, the Activity is listed as 1.06 in the test on African green monkey [6], 24 with African green monkey [8] and -0.08 with African green monkey [9]. The compound also returned a 50% effective dose (ED50) with African green monkey [15] of 0.009 mg/kg. Further, the Intrinsic activity in test [16] worked out at 60%; in test [3], 86%. Also, the Ki is 6 nM in test [4], 66 nM in test [10] and 2600 nM in test [11].
Regarding `COc1ccc([C@H](CCc2ccccc2)NC[C@H](O)Cc2ccc(O)c(NS(C)(=O)=O)c2)cc1OC`, the results for the Activity in the test with African green monkey [6], with African green monkey [8] and in the test on African green monkey [9] were 0.95, 29 and -0.25, respectively. In addition, the values for the Ratio Ki in the test listed under Homo sapiens [7] and in the test listed under Homo sapiens [12] were 43 and 111, respectively. Besides, in test [3], the Intrinsic activity was found to be 84%. In addition, the Ki in [4] is 9 nM; in test [10], 390 nM; in [11], 1000 nM.
For `CCOP(=O)(OCC)c1ccc(NC(=O)[C@@](C)(NC[C@H](O)c2ccc(O)c(NS(C)(=O)=O)c2)c2ccc(OC)cc2)cc1`, the Ratio with African green monkey [13] and in the test on African green monkey [14] was over 25 each time. The compound further came in with an ED50 in the test with African green monkey [15] of 0.1 mg/kg.
Consider `CS(=O)(=O)Nc1cc([C@@H](O)CNC(c2ccc(OC(F)F)cc2)c2ccc(OC(F)F)cc2)ccc1O`, for which the Ratio in the test with African green monkey [13] was 6; in the test on African green monkey [14], over 60. In the test with African green monkey [15], the 50% effect level (ED50) was put at a dose of 0.08 mg/kg.

The record behind these values is ChEMBL document CHEMBL1140016, “Arylpropanolamines: selective beta3 agonists arising from strategies to mitigate phase I metabolic transformations” (Bioorg Med Chem Lett, 2007).
